Assay results published in ChEMBL document CHEMBL3526048, “In vitro metabolism of rivoglitazone, a novel peroxisome proliferator-activated receptor γ agonist, in rat, monkey, and human liver microsomes and freshly isolated hepatocytes” (Drug Metab Dispos, 2011).

Assays:
[1] = system: Hepatocyte; experiment: Drug level in human hepatocytes treated with [14C]-rivoglitazone at 30 uM after 3 hrs by radio-HPLC/LC-MS/MS analysis in presence of NADPH-generating system/SAM; assay type: ADME, cell-based
[2] = system: Liver microsome; experiment: Drug level in Sprague-Dawley rat liver microsomes treated with [14C]-rivoglitazone at 20 uM after 2 hrs by radio-HPLC/LC-MS/MS analysis in presence of NADPH-generating system/SAM; assay type: ADME
Outline: (§1)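 Pooled male liver microsomes (1 mg/ml protein; rat from 94 Sprague-Dawley, monkey from 8 cynomolgus, human from 23 donors) were incubated with [¹⁴C]rivoglitazone (20 μM). Buffer: 10 mM potassium phosphate (pH 7.4). Cofactors: NADPH-generating system (2 mM NADP⁺, 20 mM G6P, 2 U/ml G6PDH, 10 mM MgCl₂), with or without 2 mM SAM. Incubation 2 h at 37°C with shaking; controls lacked NADPH system and SAM alone. Acetonitrile stop, radio-HPLC plus LC-MS.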

[3] = Drug level in cynomolgus monkey liver microsomes treated with [14C]-rivoglitazone at 20 uM after 2 hrs by radio-HPLC/LC-MS/MS analysis in presence of NADPH-generating system/SAM; assay type: ADME, Macaca fascicularis; outline: as §1
[4] = system: Hepatocyte; experiment: Drug level in rat hepatocytes treated with [14C]-rivoglitazone at 30 uM after 3 hrs by radio-HPLC/LC-MS/MS analysis in presence of NADPH-generating system/SAM; assay type: ADME, cell-based
[5] = system: Liver microsome; experiment: Drug level in human liver microsomes treated with [14C]-rivoglitazone at 20 uM after 2 hrs by radio-HPLC/LC-MS/MS analysis in presence of NADPH-generating system/SAM; assay type: ADME; outline: as §1
[6] = Retention time of the compound by LC-MS/MS analysis; assay type: physicochemical
Outline: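 LC-MS/MS used a YMC-Pack ODS-A column (1.5 × 150 mm, 5 μm) at 30°C, 0.1 ml/min. Mobile phase was water and acetonitrile, each with 0.01% TFA. Gradient: 12→60% B over 30 min, →90% B over 5 min, hold 5 min. Detection was UV 220 nm with positive ESI Q-TOF (capillary 3300 V, cone 45 V), collision energy 20 eV and xenon as collision gas.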

[7] = system: Hepatocyte; experiment: Drug level in human hepatocytes treated with [14C]-rivoglitazone at 30 uM after 3 hrs by radio-HPLC/LC-MS/MS analysis in presence of NADPH-generating system and NADPH-generating system/SAM; assay type: ADME, cell-based
[8] = target: Cytochrome P450 3A4 (Homo sapiens, UniProt P08684); experiment: Activity of human CYP3A4 expressed in microsomes isolated from baculovirus infected insect cell assessed as enzyme-mediated compound formation treated with [14C]-rivoglitazone at 20 uM after 2 hrs by radio-HPLC/LC-MS/MS analysis in presence of NADPH-generating system and NADPH-generating system/SAM; assay type: ADME
Sequence of Cytochrome P450 3A4 (P08684 whole entry): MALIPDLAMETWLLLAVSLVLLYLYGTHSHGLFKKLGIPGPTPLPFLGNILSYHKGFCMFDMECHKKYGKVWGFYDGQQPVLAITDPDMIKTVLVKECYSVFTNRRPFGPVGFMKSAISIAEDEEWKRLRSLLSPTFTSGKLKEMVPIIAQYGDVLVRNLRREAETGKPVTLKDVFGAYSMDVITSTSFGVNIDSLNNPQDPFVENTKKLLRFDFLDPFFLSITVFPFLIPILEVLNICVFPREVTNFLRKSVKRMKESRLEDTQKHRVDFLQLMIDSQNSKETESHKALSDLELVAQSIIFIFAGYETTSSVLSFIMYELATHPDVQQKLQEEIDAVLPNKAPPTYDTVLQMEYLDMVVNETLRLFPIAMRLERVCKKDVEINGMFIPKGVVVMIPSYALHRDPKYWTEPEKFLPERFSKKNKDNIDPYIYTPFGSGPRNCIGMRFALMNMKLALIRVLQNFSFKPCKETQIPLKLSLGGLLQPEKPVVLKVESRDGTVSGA

[9] = target: Cytochrome P450 3A5 (Homo sapiens, UniProt P20815); experiment: Activity of human CYP3A5 expressed in microsomes isolated from baculovirus infected insect cell assessed as enzyme-mediated compound formation treated with [14C]-rivoglitazone at 20 uM after 2 hrs by radio-HPLC/LC-MS/MS analysis in presence of NADPH-generating system and NADPH-generating system/SAM; assay type: ADME
Sequence of Cytochrome P450 3A5 (P20815 whole entry): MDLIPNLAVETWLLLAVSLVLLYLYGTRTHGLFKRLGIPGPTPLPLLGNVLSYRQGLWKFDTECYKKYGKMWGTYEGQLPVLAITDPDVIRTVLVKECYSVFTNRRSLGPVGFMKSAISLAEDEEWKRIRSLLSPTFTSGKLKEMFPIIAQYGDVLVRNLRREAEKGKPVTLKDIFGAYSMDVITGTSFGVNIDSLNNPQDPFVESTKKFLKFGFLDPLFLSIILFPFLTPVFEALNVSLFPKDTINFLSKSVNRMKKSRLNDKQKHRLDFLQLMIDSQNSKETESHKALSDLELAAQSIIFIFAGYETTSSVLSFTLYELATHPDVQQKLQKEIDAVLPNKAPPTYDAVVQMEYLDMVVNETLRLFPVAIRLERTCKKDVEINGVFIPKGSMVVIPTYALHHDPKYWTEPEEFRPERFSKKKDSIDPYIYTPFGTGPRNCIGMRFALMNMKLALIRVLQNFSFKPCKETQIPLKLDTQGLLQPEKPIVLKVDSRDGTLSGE
Outline: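 cDNA-expressed human CYP3A5 in baculovirus-insect-cell microsomes (1 mg/ml protein) was incubated with [¹⁴C]rivoglitazone (20 μM) in 50 mM potassium phosphate (pH 7.4) or 100 mM Tris-HCl (pH 7.5). NADPH-generating system: 2 mM NADP⁺, 20 mM glucose 6-phosphate, 2 units/ml G6PDH, 10 mM MgCl₂. Incubation ran 2 h at 37°C with shaking; insect-cell control supersomes served as control. Acetonitrile stop, supernatant concentrated, then radio-HPLC, LC-MS and LC-MS/MS.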

[10] = system: Liver microsome; experiment: Drug level in Sprague-Dawley rat liver microsomes treated with [14C]-rivoglitazone at 20 uM after 2 hrs by radio-HPLC/LC-MS/MS analysis in presence of NADPH-generating system and NADPH-generating system/SAM; assay type: ADME; outline: as §1
[11] = target: T1, Cytochrome P450 2C8 (Homo sapiens, UniProt P10632); experiment: Activity of human CYP2C8 expressed in microsomes isolated from baculovirus infected insect cell assessed as enzyme-mediated compound formation treated with [14C]-rivoglitazone at 20 uM after 2 hrs by radio-HPLC/LC-MS/MS analysis in presence of NADPH-generating system and NADPH-generating system/SAM; assay type: ADME
T1 sequence (P10632 whole entry): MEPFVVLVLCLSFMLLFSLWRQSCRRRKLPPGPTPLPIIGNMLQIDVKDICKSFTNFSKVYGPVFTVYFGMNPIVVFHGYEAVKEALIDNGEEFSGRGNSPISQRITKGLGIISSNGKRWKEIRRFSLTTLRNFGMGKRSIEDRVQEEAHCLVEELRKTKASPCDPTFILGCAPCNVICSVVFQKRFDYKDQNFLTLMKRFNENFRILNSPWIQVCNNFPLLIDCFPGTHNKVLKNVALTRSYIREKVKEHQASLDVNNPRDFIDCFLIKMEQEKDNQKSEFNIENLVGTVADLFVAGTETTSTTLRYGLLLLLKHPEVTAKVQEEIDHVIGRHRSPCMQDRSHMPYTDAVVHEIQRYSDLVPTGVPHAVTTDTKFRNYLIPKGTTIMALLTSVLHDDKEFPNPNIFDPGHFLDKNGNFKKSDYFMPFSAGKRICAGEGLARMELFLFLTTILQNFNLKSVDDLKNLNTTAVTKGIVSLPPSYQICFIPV
Outline: (§2)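 Baculovirus/insect-cell microsomes expressing single human CYPs, 1 mg/ml protein, with 50 mM potassium phosphate (pH 7.4) or 100 mM Tris-HCl (pH 7.5). NADPH-generating system: 2 mM NADP⁺, 20 mM glucose 6-phosphate, 2 units/ml G6PDH, 10 mM MgCl₂. [¹⁴C]rivoglitazone at 20 μM, 2 h at 37°C with shaking. Control used insect-cell control supersomes. Stopped with acetonitrile; supernatant concentrated under nitrogen; metabolites analysed by radio-HPLC, LC-MS and LC-MS/MS.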

[12] = system: Liver microsome; experiment: Drug level in human liver microsomes treated with [14C]-rivoglitazone at 20 uM after 2 hrs by radio-HPLC/LC-MS/MS analysis in presence of NADPH-generating system and NADPH-generating system/SAM; assay type: ADME; outline: as §1
[13] = target: Cytochrome P450 2D6 (Homo sapiens, UniProt P10635); experiment: Activity of human CYP2D6 expressed in microsomes isolated from baculovirus infected insect cell assessed as enzyme-mediated compound formation treated with [14C]-rivoglitazone at 20 uM after 2 hrs by radio-HPLC/LC-MS/MS analysis in presence of NADPH-generating system and NADPH-generating system/SAM; assay type: ADME
Sequence of Cytochrome P450 2D6 (P10635 whole entry): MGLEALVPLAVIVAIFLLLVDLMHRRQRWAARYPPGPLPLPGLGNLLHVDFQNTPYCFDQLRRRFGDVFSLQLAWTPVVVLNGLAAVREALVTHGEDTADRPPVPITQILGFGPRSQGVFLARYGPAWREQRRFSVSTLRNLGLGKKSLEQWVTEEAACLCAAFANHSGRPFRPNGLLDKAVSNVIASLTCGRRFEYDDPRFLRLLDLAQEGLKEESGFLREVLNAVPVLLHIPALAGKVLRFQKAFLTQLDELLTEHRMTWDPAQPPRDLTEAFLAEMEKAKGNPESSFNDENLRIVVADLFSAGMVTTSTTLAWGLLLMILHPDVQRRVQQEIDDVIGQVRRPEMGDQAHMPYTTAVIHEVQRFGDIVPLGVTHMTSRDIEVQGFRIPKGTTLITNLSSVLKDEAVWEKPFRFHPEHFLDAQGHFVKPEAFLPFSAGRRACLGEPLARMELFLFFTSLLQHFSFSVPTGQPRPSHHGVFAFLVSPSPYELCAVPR

[14] = target: T2, Cytochrome P450 1A2 (Homo sapiens, UniProt P05177); experiment: Activity of human CYP1A2 expressed in microsomes isolated from baculovirus infected insect cell assessed as enzyme-mediated compound formation treated with [14C]-rivoglitazone at 20 uM after 2 hrs by radio-HPLC/LC-MS/MS analysis in presence of NADPH-generating system and NADPH-generating system/SAM; assay type: ADME; outline: as §2
T2 sequence (P05177 whole entry): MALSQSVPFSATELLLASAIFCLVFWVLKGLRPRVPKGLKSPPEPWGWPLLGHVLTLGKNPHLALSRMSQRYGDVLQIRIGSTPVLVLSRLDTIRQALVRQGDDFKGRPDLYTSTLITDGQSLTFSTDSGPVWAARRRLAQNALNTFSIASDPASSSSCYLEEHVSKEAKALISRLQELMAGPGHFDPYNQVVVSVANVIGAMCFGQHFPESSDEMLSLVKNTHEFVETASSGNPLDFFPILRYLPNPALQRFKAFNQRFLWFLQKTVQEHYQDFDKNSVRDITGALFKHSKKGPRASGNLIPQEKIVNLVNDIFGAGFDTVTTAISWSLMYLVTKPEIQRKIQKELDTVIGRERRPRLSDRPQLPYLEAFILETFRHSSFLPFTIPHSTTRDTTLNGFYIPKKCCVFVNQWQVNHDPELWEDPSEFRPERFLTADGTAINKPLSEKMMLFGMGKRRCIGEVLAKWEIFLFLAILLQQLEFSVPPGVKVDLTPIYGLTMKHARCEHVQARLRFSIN

[15] = system: Hepatocyte; experiment: Drug level in rat hepatocytes treated with [14C]-rivoglitazone at 30 uM after 3 hrs by radio-HPLC/LC-MS/MS analysis in presence of NADPH-generating system and NADPH-generating system/SAM; assay type: ADME, cell-based
[16] = target: Cytochrome P450 2C19 (Homo sapiens, UniProt P33261); experiment: Activity of human CYP2C19 expressed in microsomes isolated from baculovirus infected insect cell assessed as enzyme-mediated compound formation treated with [14C]-rivoglitazone at 20 uM after 2 hrs by radio-HPLC/LC-MS/MS analysis in presence of NADPH-generating system and NADPH-generating system/SAM; assay type: ADME; outline: as §2
Sequence of Cytochrome P450 2C19 (P33261 whole entry): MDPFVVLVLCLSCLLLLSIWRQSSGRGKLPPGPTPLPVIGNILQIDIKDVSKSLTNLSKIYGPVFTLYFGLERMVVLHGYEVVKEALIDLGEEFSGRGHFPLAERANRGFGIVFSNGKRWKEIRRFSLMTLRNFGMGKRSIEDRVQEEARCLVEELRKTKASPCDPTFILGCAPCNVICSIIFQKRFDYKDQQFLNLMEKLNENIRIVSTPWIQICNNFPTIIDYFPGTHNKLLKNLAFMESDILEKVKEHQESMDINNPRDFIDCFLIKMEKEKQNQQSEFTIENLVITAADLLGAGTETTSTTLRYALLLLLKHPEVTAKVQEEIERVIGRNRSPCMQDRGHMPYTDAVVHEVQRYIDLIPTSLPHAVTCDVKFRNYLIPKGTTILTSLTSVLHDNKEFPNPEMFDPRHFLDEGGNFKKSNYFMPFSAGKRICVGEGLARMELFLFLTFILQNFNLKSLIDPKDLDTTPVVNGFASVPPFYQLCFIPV

[17] = system: Hepatocyte (Macaca fascicularis); experiment: Drug level in monkey hepatocytes treated with [14C]-rivoglitazone at 30 uM after 3 hrs by radio-HPLC/LC-MS/MS analysis in presence of NADPH-generating system and NADPH-generating system/SAM; conditions: cynomolgus monkey
[18] = target: Cytochrome P450 2C9 (Homo sapiens, UniProt P11712); experiment: Activity of human CYP2C9 expressed in microsomes isolated from baculovirus infected insect cell assessed as enzyme-mediated compound formation treated with [14C]-rivoglitazone at 20 uM after 2 hrs by radio-HPLC/LC-MS/MS analysis in presence of NADPH-generating system and NADPH-generating system/SAM; assay type: ADME
Sequence of Cytochrome P450 2C9 (P11712 whole entry): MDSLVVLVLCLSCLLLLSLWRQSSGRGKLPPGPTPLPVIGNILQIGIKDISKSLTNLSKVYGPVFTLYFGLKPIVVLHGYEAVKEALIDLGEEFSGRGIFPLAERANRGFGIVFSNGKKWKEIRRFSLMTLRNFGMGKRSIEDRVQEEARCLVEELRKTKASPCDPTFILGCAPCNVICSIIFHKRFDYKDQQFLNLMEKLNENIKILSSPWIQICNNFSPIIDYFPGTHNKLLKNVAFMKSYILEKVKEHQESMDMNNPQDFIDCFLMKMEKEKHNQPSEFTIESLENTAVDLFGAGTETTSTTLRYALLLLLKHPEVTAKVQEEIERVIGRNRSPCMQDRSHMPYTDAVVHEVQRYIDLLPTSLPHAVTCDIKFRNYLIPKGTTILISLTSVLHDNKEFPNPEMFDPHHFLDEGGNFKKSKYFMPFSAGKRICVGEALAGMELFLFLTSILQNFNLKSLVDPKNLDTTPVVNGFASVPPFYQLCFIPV

[19] = Drug level in cynomolgus monkey liver microsomes treated with [14C]-rivoglitazone at 20 uM after 2 hrs by radio-HPLC/LC-MS/MS analysis in presence of NADPH-generating system and NADPH-generating system/SAM; assay type: ADME, Macaca fascicularis; outline: as §1
[20] = system: Hepatocyte; experiment: Drug level in human hepatocytes treated with [14C]-rivoglitazone at 30 uM after 3 hrs by radio-HPLC/LC-MS/MS analysis; assay type: ADME, cell-based
Outline: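 Freshly isolated hepatocytes were suspended in HBSS at 2×10^6 viable cells/ml; trypan-blue viability was rat 88%, monkey 91 and 94%, human 66, 73 and 81%. Donors were rat (7 weeks, 170 g) and two male cynomolgus monkeys. Cells were incubated with [¹⁴C]rivoglitazone (30 μM) for 3 h at 37°C under 95% O₂/5% CO₂. Acetonitrile stop, sonication, samples pooled per species, supernatant analysed by radio-HPLC and LC-MS.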

Row | Drug metabolism [1] | Drug metabolism [2] | Drug metabolism [3] | Drug metabolism [4] | Drug metabolism [5] | Retention_time [6] [min] | Drug metabolism [7] | Drug metabolism [8] | Drug metabolism [9] | Drug metabolism [10] | Drug metabolism [11] | Drug metabolism [12] | Drug metabolism [13] | Drug metabolism [14] | Drug metabolism [15] | Drug metabolism [16] | Drug metabolism [17] | Drug metabolism [18] | Drug metabolism [19] | Drug metabolism [20] | Structure (SMILES)
1 | metabolite_detected | metabolite_detected | metabolite_detected | metabolite_detected | metabolite_detected | 16.1 | – | – | – | – | – | – | – | – | – | – | – | – | – | – | COc1ccc2nc(COc3ccc(CC(C(N)=O)[S+](C)[O-])cc3)n(C)c2c1 (centres undefined)
2 | – | – | – | – | – | 16.3 | – | metabolite_detected | metabolite_detected | metabolite_detected | metabolite_detected | metabolite_detected | metabolite_detected | metabolite_detected | – | metabolite_detected | – | metabolite_detected | metabolite_detected | – | COc1ccc2nc(COc3ccc(CC(O)C(N)=O)cc3)n(C)c2c1 (centres undefined)
3 | – | – | – | – | – | 20.2 | – | metabolite_detected | metabolite_detected | metabolite_detected | metabolite_detected | metabolite_detected | metabolite_detected | metabolite_detected | – | metabolite_detected | – | metabolite_detected | metabolite_detected | – | COc1ccc2nc(COc3ccc(CC(S)C(N)=O)cc3)n(C)c2c1 (centres undefined)

Continued, compound first:

Row | Structure (SMILES) | Drug metabolism [1] | Drug metabolism [2] | Drug metabolism [3] | Drug metabolism [4] | Drug metabolism [5] | Retention_time [6] [min] | Drug metabolism [7] | Drug metabolism [8] | Drug metabolism [9] | Drug metabolism [10] | Drug metabolism [11] | Drug metabolism [12] | Drug metabolism [13] | Drug metabolism [14] | Drug metabolism [15] | Drug metabolism [16] | Drug metabolism [17] | Drug metabolism [18] | Drug metabolism [19] | Drug metabolism [20]
4 | Cn1c(COc2ccc(CC3SC(=O)NC3=O)cc2)nc2ccc(O)cc21 (centres undefined) | – | – | – | – | – | 19.2 | metabolite_detected | metabolite_detected | metabolite_detected | metabolite_detected | metabolite_detected | metabolite_detected | metabolite_detected | metabolite_detected | metabolite_detected | metabolite_detected | metabolite_detected | metabolite_detected | metabolite_detected | –
5 | COc1ccc2nc(COc3ccc(CC(SSCC(N)C(=O)O)C(=O)O)cc3)n(C)c2c1 (centres undefined) | – | – | – | – | – | 17.1 | – | – | – | – | – | – | – | – | – | – | – | – | – | metabolite_detected
6 | COc1ccc2nc(COc3ccc(CC4(O)SC(=O)NC4=O)cc3)n(C)c2c1 (centres undefined) | – | – | – | – | – | 21.5 | metabolite_detected | metabolite_detected | metabolite_detected | metabolite_detected | metabolite_detected | metabolite_detected | metabolite_detected | metabolite_detected | metabolite_detected | metabolite_detected | metabolite_detected | metabolite_detected | metabolite_detected | –
7 | COc1ccc2nc(COc3ccc(CC(C(N)=O)S(C)(=O)=O)cc3)n(C)c2c1 (centres undefined) | metabolite_detected | metabolite_detected | metabolite_detected | metabolite_detected | metabolite_detected | 18.1 | – | – | – | – | – | – | – | – | – | – | – | – | – | –
